Data from ChEMBL document CHEMBL1153833, “Effect of dosing and dosing frequency on the efficacy of ceftizoxime and the emergence of ceftizoxime resistance during the early development of murine abscesses caused by Bacteroides fragilis and Enterobacter cloacae mixed infection” (Antimicrob Agents Chemother, 2007).
Values after ≈ are worked out from the molar mass of the structure shown. Active and inactive are the calls of the source.

Experiments:
Mus musculus [1] = assay: Unbound Cmax (fCmax) in Bacteroides fragilis ATCC 23745 and Enterobacter cloacae isolate 22491-infected BALB/c mouse mixed infection abscesses model at 100 mg/kg administered as single dose; format: ADME, organism-based; parameters: dose 100 mg/kg; details: in vivo
Procedure, shortened: (§1)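 Single s.c. dose of 100 mg/kg CZX in groups of three infected mice, 4 days after inoculation. Orbital blood taken at 10-360 min. Serum CZX measured in duplicate by agar diffusion bioassay against E. coli strain 62. One-compartment open model; unbound values assume 13% serum protein binding.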

Bacteroides fragilis [2] = assay: Antimicrobial activity against Bacteroides fragilis ATCC 23745 infected BALB/c mouse mixed infection abscesses model co-infected with Enterobacter cloacae isolate 22491 assessed as reduction in bacterial load per abscess at 384 mg/kg/day administered every 8 hrs; format: functional
Procedure, shortened: (§2)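 Female BALB/c mice (12-18 wk) injected s.c. on both flanks with 10^7 CFU each of B. fragilis and E. cloacae plus 4 mg autoclaved cecal contents. CZX was given s.c. from 30 min before inoculation for 24 h, two mice per group. Abscesses were homogenized in PBS and plated in duplicate: E. cloacae on EM agar (aerobic, 24 h), B. fragilis on WC agar with gentamicin (anaerobic, 48 h). Result is mean log10 CFU/abscess of four abscesses ± SEM versus untreated; threshold 1.7 log10.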

[3] = Half life in Bacteroides fragilis ATCC 23745 and Enterobacter cloacae isolate 22491-infected BALB/c mouse mixed infection abscesses model at 100 mg/kg administered as single dose; format: ADME, organism-based; parameters: dose 100 mg/kg; details: in vivo; procedure, shortened: as §1
[4] = Half life in Bacteroides fragilis ATCC 23745 and Enterobacter cloacae isolate 22491-infected BALB/c mouse mixed infection abscesses model at 100 mg/kg administered as 36 doses every 2 hrs; format: ADME, organism-based; parameters: dose 100 mg/kg; details: in vivo
Procedure, shortened: (§3)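 Infected mice received 36 doses of 100 mg/kg CZX q2h. Serum CZX measured in duplicate by agar diffusion bioassay against E. coli strain 62. One-compartment open model; unbound values assume 13% protein binding in mouse serum.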

Enterobacter cloacae [5] = assay: Antimicrobial activity against Enterobacter cloacae isolate 22491 infected BALB/c mouse mixed infection abscesses model co-infected with Bacteroides fragilis ATCC 23745 assessed as reduction in bacterial load per abscess at 1536 mg/kg/day administered every 8 hrs; format: functional; procedure, shortened: as §2
Enterobacter cloacae [6] = assay: Antimicrobial activity against Enterobacter cloacae isolate 22491 infected BALB/c mouse mixed infection abscesses model co-infected with Bacteroides fragilis ATCC 23745 assessed as increase in resistant bacterial count per abscess at 96 mg/kg/day administered every 2 hrs; format: functional
Procedure, shortened: (§4)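 Mixed subcutaneous flank abscesses in female SPF BALB/c mice (10^7 CFU of each strain plus 4 mg autoclaved cecal contents). Drug given subcutaneously, starting 30 min before inoculation, for 24 h. Abscesses homogenized in PBS. Resistant E. cloacae counted on WC agar with 16x MIC (48 h aerobic, 37°C) and total counts on drug-free EM agar. Groups of two mice.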

Enterobacter cloacae [7] = assay: Antimicrobial activity against Enterobacter cloacae isolate 22491 infected BALB/c mouse mixed infection abscesses model co-infected with Bacteroides fragilis ATCC 23745 assessed as increase in resistant bacterial count per abscess at 24 mg/kg/day administered every 2 hrs; format: functional; procedure, shortened: as §4
Bacteroides fragilis [8] = assay: Antimicrobial activity against Bacteroides fragilis ATCC 23745 infected BALB/c mouse mixed infection abscesses model co-infected with Enterobacter cloacae isolate 22491 assessed as bacterial killing at 24 mg/kg/day administered every 4 hrs; format: functional, organism-based; procedure, shortened: as §2
[9] = fT>MIC in Enterobacter cloacae isolate 22491-infected BALB/c mouse at 100 mg/kg; format: functional
Enterobacter cloacae [10] = assay: Antimicrobial activity against Enterobacter cloacae isolate 22491; format: functional
Enterobacter cloacae [11] = assay: Antimicrobial activity against Enterobacter cloacae isolate 22491 infected BALB/c mouse mixed infection abscesses model co-infected with Bacteroides fragilis ATCC 23745 assessed as increase in resistant bacterial count per abscess at 6 mg/kg/day administered every 4 hrs; format: functional; procedure, shortened: as §4
Enterobacter cloacae [12] = assay: Antimicrobial activity against Enterobacter cloacae isolate 22491 infected BALB/c mouse mixed infection abscesses model co-infected with Bacteroides fragilis ATCC 23745 assessed as bacterial killing at 24 mg/kg/day administered every 4 hrs; format: functional, organism-based; procedure, shortened: as §2
Mus musculus [13] = assay: Unbound Cmax (fCmax) in Bacteroides fragilis ATCC 23745 and Enterobacter cloacae isolate 22491-infected BALB/c mouse mixed infection abscesses model at 100 mg/kg administered as 36 doses every 2 hrs; format: ADME, organism-based; parameters: dose 100 mg/kg; details: in vivo; procedure, shortened: as §3
Enterobacter cloacae [14] = assay: Antimicrobial activity against Enterobacter cloacae isolate 22491 infected BALB/c mouse mixed infection abscesses model co-infected with Bacteroides fragilis ATCC 23745 assessed as increase in resistant bacterial count per abscess at 24 mg/kg/day administered every 4 hrs; format: functional; procedure, shortened: as §4
Enterobacter cloacae [15] = assay: Antimicrobial activity against Enterobacter cloacae isolate 22491 assessed as mutation prevention concentration; format: functional
Procedure, shortened: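 Overnight culture concentrated to 10^10 CFU/ml by centrifugation. 1 ml spread over five agar plates containing drug, first at twofold dilutions, then at linear increments. Plates read after 18 h at 37°C. MPC taken as the lowest concentration giving no colonies from 10^10 bacteria. Colonies from the highest concentration were subcultured drug-free to check mutant stability.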

Enterobacter cloacae [16] = assay: Antimicrobial activity against Enterobacter cloacae isolate 22491 infected BALB/c mouse mixed infection abscesses model co-infected with Bacteroides fragilis ATCC 23745 assessed as increase in resistant bacterial count per abscess at 96 mg/kg/day administered every 4 hrs; format: functional; procedure, shortened: as §4
Bacteroides fragilis [17] = assay: Antimicrobial activity against Bacteroides fragilis ATCC 23745 infected BALB/c mouse mixed infection abscesses model co-infected with Enterobacter cloacae isolate 22491 assessed as reduction in bacterial load per abscess at 1536 mg/kg/day administered every 8 hrs; format: functional; procedure, shortened: as §2
[18] = Ratio of fAUC to MIC in Enterobacter cloacae isolate 22491 infected BALB/c mouse mixed infection abscesses model co-infected with Bacteroides fragilis ATCC 23745; format: functional
Bacteroides fragilis [19] = assay: Antimicrobial activity against Bacteroides fragilis ATCC 23745 infected BALB/c mouse mixed infection abscesses model co-infected with Enterobacter cloacae isolate 22491 assessed as bacterial killing at 96 mg/kg/day administered every 4 hrs; format: functional, organism-based; procedure, shortened: as §2
Enterobacter cloacae [20] = assay: Antimicrobial activity against Enterobacter cloacae isolate 22491 infected BALB/c mouse mixed infection abscesses model co-infected with Bacteroides fragilis ATCC 23745 assessed as bacterial killing at 96 mg/kg/day administered every 4 hrs; format: functional, organism-based; procedure, shortened: as §2
Enterobacter cloacae [21] = assay: Antimicrobial activity against Enterobacter cloacae isolate 22491 infected BALB/c mouse mixed infection abscesses model co-infected with Bacteroides fragilis ATCC 23745 assessed as increase in resistant bacterial count per abscess at 6 mg/kg/day administered every 2 hrs; format: functional; procedure, shortened: as §4
Bacteroides fragilis [22] = assay: Antimicrobial activity against Bacteroides fragilis ATCC 23745; format: functional
Enterobacter cloacae [23] = assay: Antimicrobial activity against Enterobacter cloacae isolate 22491 infected BALB/c mouse mixed infection abscesses model co-infected with Bacteroides fragilis ATCC 23745 assessed as bacterial killing at 6 mg/kg/day administered every 2 hrs; format: functional, organism-based; procedure, shortened: as §2
Enterobacter cloacae [24] = assay: Antimicrobial activity against Enterobacter cloacae isolate 22491 infected BALB/c mouse mixed infection abscesses model co-infected with Bacteroides fragilis ATCC 23745 assessed as reduction in bacterial load per abscess at 384 mg/kg/day administered every 8 hrs; format: functional; procedure, shortened: as §2
Bacteroides fragilis [25] = assay: Antimicrobial activity against Bacteroides fragilis ATCC 23745 infected BALB/c mouse mixed infection abscesses model co-infected with Enterobacter cloacae isolate 22491 assessed as bacterial killing at 6 mg/kg/day administered every 2 hrs; format: functional, organism-based; procedure, shortened: as §2
Bacteroides fragilis [26] = assay: Antimicrobial activity against Bacteroides fragilis ATCC 23745 infected BALB/c mouse mixed infection abscesses model co-infected with Enterobacter cloacae isolate 22491 assessed as inhibition of emergence of resistance mutation; format: functional, organism-based
Procedure, shortened: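 Female SPF BALB/c mice (12–18 weeks, 20–25 g) injected subcutaneously on both flanks with 10^7 CFU B. fragilis, 10^7 CFU E. cloacae and 4 mg ACC. Drug given subcutaneously at 6–1,536 mg/kg/day, q2h–q8h, beginning 30 min before inoculation, for 24 h. B. fragilis mutants counted on WC agar with 16x MIC plus 100 mg/liter gentamicin, 72 h anaerobic, 37°C.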

CO/N=C(\C(=O)N[C@@H]1C(=O)N2C(C(=O)O)=CCS[C@H]12)c1csc(N)n1 [CEFTIZOXIME]
Cmax_unbound (Mus musculus [1]): 600 ng/mL
log10cfu (Bacteroides fragilis [2]): >=5
half-life [3]: 13.8 min
half-life [4]: 13.2 min
log10cfu (Enterobacter cloacae [5]): >=5
log10cfu (Enterobacter cloacae [6]): 3.8
log10cfu (Enterobacter cloacae [7]): 3.8
Activity (Bacteroides fragilis [8]): inactive
T>MIC [9]: 9%
MIC (Enterobacter cloacae [10]): 0.25 µg/mL (≈ 0.652 µM)
MIC99 (Enterobacter cloacae [10]): 0.125 µg/mL (≈ 0.326 µM)
log10cfu (Enterobacter cloacae [11]): 2
Activity (Enterobacter cloacae [12]): inactive
Cmax_unbound (Mus musculus [13]): 600 ng/mL
log10cfu (Enterobacter cloacae [14]): 2
MPC (Enterobacter cloacae [15]): 384 µg/mL
log10cfu (Enterobacter cloacae [16]): 2
log10cfu (Bacteroides fragilis [17]): >=5
Ratio [18]: 1000
Activity (Bacteroides fragilis [19]): inactive
Activity (Enterobacter cloacae [20]): inactive
log10cfu (Enterobacter cloacae [21]): 3.8
MIC (Bacteroides fragilis [22]): 1 µg/mL (≈ 2.61 µM)
Activity (Enterobacter cloacae [23]): inactive
log10cfu (Enterobacter cloacae [24]): >=5
Activity (Bacteroides fragilis [25]): inactive
Activity (Bacteroides fragilis [26]): Active
